For data set [1], the system named is Influenza A virus. Nature of the data set: Antiviral activity against Influenza A virus (A/Puerto Rico/8/1934(H1N1)) infected in MDCK cells assessed as inhibition of virus-induced cytopathic effect incubated for 48 hrs by crystal violet staining based assay. The class given is functional, organism-based. Put shortly: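 MDCK cells were infected at MOI 0.1, the inoculum was removed, and compounds were added in triplicate. After 48 h the cells were fixed in 4% formaldehyde (20 min, RT) and stained with 0.1% crystal violet (30 min). Dye was solubilized in methanol and read at 570 nm.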

In data set [2] the test system is Influenza A virus. The data set can be described thus: Antiviral activity against Influenza A virus (A/Puerto Rico/8/1934(H1N1)) infected in Kunming mouse assessed as mouse survival at 40 ug/day dosed intranasally starting 4 hrs after viral challenge and continued for 7 days and measured on day 14 by plaque assay. Type of data set: functional. In short, it runs like this:
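Groups of 10 female Kunming mice were infected intranasally with PR8 (1000 PFU/mouse) on day 0 and dosed once daily for seven days. Weight and clinical signs were recorded daily. Mice losing more than 25% of pre-infection weight were scored dead and euthanized; survivors were killed on day 14.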

The nature of data set [3]: AUC (0 to t) in mouse at 0.5 mg/kg, iv administered as single dose. The conditions noted are these: in vivo. The class given is ADME, organism-based. Put shortly:
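Male Kunming mice (20-25 g) and male Sprague Dawley rats (180-220 g) were fasted 12 h before dosing. Oral dosing was by gavage as a suspension in 0.5% sodium carboxymethyl cellulose; iv dosing was via tail vein in PEG400. Serial plasma samples were taken to 24 h, protein-precipitated with acetonitrile plus N-CH3 internal standard, and quantified by LC-MS/MS (n=3). Bioavailability = AUCoral/AUCiv.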

The nature of data set [4]: Cumulative drug excretion in mouse feces at 0.5 mg/kg, iv administered as single dose measured after 72 hrs. The class given is ADME, organism-based. The conditions noted are these: faeces, read-out: Drug excretion. Put shortly: (§1)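 Single oral (gavage, 0.5% CMC-Na) or iv (tail vein, PEG400) dosing was given to male Kunming mice or Sprague Dawley rats held in metabolic cages. Urine and feces were collected at intervals to 72 h. Feces were dried, ground and homogenized in water (1:9 w/v). Samples were precipitated with acetonitrile containing internal standard and analysed by LC-MS/MS.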

The nature of data set [5]: Metabolic stability in mouse liver microsomes at 2 uM after 60 mins. As to conditions: read-out: Stability. The class given is ADME, Microsome. Put shortly: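 Mouse, rat or human liver microsomes (final 0.5 mg/mL protein) were preincubated with an NADPH-regenerating system in 50 mM Tris-HCl pH 7.4 at 37 °C for 5 min. Compound was added at 2 µM final and incubated at 37 °C; NADPH-free incubations served as controls. Reactions were quenched with acetonitrile plus internal standard at 60 min. Percent remaining was measured by LC-MS/MS (n=3).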
On the technique in general: Liver microsomes are a subcellular fraction often used to study metabolism.

Data set [6] is described as follows: Cumulative drug excretion in rat urine at 0.35mg/kg, iv administered as single dose measured after 72 hrs. The class given is ADME, organism-based. The conditions noted are these: read-out: Drug excretion. In short, it runs like this: as §1
The subject of data set [7] is Influenza A virus. Nature of the data set: Antiviral activity against Influenza A virus (A/Puerto Rico/8/1934(H1N1)) infected in MDCK cells by HA assay. The class given is functional, organism-based. Put shortly: (§2)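 MDCK cells were infected at high moi (≈3.0 PFU/cell). Virus-containing supernatants were serially diluted 2-fold and mixed with an equal volume of 1% chicken red blood cells. After 60 min at 4 °C, wells were scored for button sedimentation versus opaque agglutination to give titers.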

For data set [8], the system named is Influenza A virus. The data set can be described thus: Antiviral activity against Influenza A virus (A/California/04/2009(H1N1)) infected in MDCK cells incubated for 3 days by crystal violet staining based plaque assay. Type of data set: functional, organism-based. As to conditions: 72 h. Put shortly: (§3)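 Confluent MDCK monolayers were exposed to 10-fold serial virus dilutions for 1 h at 37 °C, then washed. The overlay was DMEM with 1.5% agarose, 0.02% DEAE-dextran and 1 µg/ml TPCK-trypsin. After 3 days at 37 °C in 5% CO2, cells were fixed with 0.05% glutaraldehyde, stained with 1% crystal violet in 20% ethanol, and plaques were counted.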

The subject of data set [9] is Influenza A virus. Nature of the data set: Antiviral activity against Influenza A virus (A/Aichi/2/1968(H3N2)) infected in MDCK cells incubated for 3 days by crystal violet staining based plaque assay. The class given is functional, organism-based. The conditions noted are these: 72 h. Put shortly: as §3
In the next data set the test system is Influenza A virus H3N2. The data set can be described thus: Antiviral activity against Influenza A virus H3N2 (A/swine/Minnesota/02719/2009) infected in MDCK cells incubated for 3 days by crystal violet staining based plaque assay. Type of data set: functional, organism-based. The conditions noted are these: 72 h. In short, it runs like this:
as §3

For data set [10], the system named is Influenza A virus. The data set can be described thus: Antiviral activity against Influenza A virus (A/Puerto Rico/8/1934(H1N1)) infected in MDCK cells pre-incubated for 1 hr before assay and incubated for 3 days by crystal violet staining based plaque assay. The class given is functional, organism-based. In short, it runs like this: as §3
A short description of data set [11]: Toxicity in Influenza A virus (A/Puerto Rico/8/1934(H1N1)) infected Kunming mouse assessed as induction of body weight loss at 20 to 40 ug/day dosed intranasally starting 4 hrs after viral challenge and continued for 7 days by plaque assay. The class given is organism-based. The conditions noted are these: in vivo, inhaled_or_intranasal.
The nature of data set [12]: Toxicity in Influenza A virus (A/Puerto Rico/8/1934(H1N1)) infected Kunming mouse assessed as induction of body weight loss at 5 to 10 mg/kg/day, po starting 4 hrs after viral challenge and continued for 7 days by plaque assay. As to conditions: in vivo. The class given is organism-based.
The nature of data set [13]: Toxicity in Kunming mouse assessed as effect on creatinine level at 5 to 10 mg/kg/day, po for 7 days. Type of data set: organism-based. The conditions noted are these: in vivo, 168 h. In short, it runs like this: (§4)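 Male Kunming mice (20–25 g) received compound orally at 5 or 10 mg/kg/day, suspended in 0.5% sodium carboxymethyl cellulose, once daily for 7 days; controls received vehicle. Serum was collected under isoflurane 24 h after the last dose. AST, ALT, CR, BUN, LDH, CK and CK-MB were measured with commercial kits.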

Data set [14] can be described thus: Toxicity in Kunming mouse assessed as effect on LDH level at 5 to 10 mg/kg/day, po for 7 days. The class given is organism-based. The conditions noted are these: in vivo, 168 h. Put shortly:
as §4

Data set [15] deals with Influenza A virus. Nature of the data set: Antiviral activity against Influenza A virus (A/Puerto Rico/8/1934(H1N1)) infected in MDCK cells assessed as decrease in viral titers at 50 ug/ml added during adsorption stage and measured 24 hrs post infection by HA assay. The class given is functional, organism-based. In short, it runs like this: as §2
The test system of data set [16] is Influenza A virus. Nature of the data set: Antiviral activity against luciferase tagged Influenza A virus H5N1 pseudovirus infected in MDCK cells assessed as reduction in virus infection at 50 ug/ml using compound pre-treated virus for infection and measured after 48 hrs by luciferase reporter gene assay. Type of data set: functional, organism-based. Put shortly:
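MDCK cells infected with luciferase-expressing H5N1 HA/NA pseudotyped HIV-based virus were treated with compound under four different treatment regimens. Infection was quantified by firefly luciferase glow assay.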

Data set [17] concerns the target Hemagglutinin (Influenza A virus (A/Puerto Rico/8/1934(H1N1)), UniProt P03452). Nature of the data set: Binding affinity to Influenza A virus (A/Puerto Rico/8/1934(H1N1)) Hemagglutinin at 1.5625 to 50 uM by SPR assay. As to conditions: read-out: Kd. In short, it runs like this: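 HA protein was immobilized on CM5 chips. Compound (50, […], 12.5, 6.25, 3.125, 1.5625 µM) was injected for 2 min, followed by a 10-min PBST wash and regeneration with 2 mM NaOH for 30 s. Runs were at 25 °C with 2 µl/s flow, using a blank HA-free reference channel. KD was obtained from kinetic fitting.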
A general note: Surface plasmon resonance follows binding to a sensor surface in real time, without labels.

For data set [18], the system named is Influenza A virus. The data set can be described thus: Antiviral activity against wild type Influenza A virus (A/Puerto Rico/8/1934(H1N1)) pseudovirus infected in 293FT cells incubated for 48 hrs by inverted fluorescence microscopy. The class given is functional, organism-based. In short, it runs like this: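 GFP-reporter lentiviral pseudoviruses bearing PR8 wild-type or mutant (T30N/E233D/T359A or T359A) HA plus NA were produced in 293FT cells. Pseudovirus was pretreated with 50 µg/ml compound for 1 h at 37 °C before infection. GFP-positive cells were counted by fluorescence microscopy at 48 h p.i.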

Here are results for one molecule from ChEMBL document CHEMBL4619773, “Chemoreactive-Inspired Discovery of Influenza A Virus Dual Inhibitor to Block Hemagglutinin-Mediated Adsorption and Membrane Fusion” (J Med Chem, 2020).

Converted amounts (≈) assume the structure as drawn. The source made the active and inactive calls. The rule behind the calls is not given here.

Hemagglutinin (Influenza A virus (A/Puerto Rico/8/1934(H1N1)), UniProt P03452), sequence (P03452 whole entry): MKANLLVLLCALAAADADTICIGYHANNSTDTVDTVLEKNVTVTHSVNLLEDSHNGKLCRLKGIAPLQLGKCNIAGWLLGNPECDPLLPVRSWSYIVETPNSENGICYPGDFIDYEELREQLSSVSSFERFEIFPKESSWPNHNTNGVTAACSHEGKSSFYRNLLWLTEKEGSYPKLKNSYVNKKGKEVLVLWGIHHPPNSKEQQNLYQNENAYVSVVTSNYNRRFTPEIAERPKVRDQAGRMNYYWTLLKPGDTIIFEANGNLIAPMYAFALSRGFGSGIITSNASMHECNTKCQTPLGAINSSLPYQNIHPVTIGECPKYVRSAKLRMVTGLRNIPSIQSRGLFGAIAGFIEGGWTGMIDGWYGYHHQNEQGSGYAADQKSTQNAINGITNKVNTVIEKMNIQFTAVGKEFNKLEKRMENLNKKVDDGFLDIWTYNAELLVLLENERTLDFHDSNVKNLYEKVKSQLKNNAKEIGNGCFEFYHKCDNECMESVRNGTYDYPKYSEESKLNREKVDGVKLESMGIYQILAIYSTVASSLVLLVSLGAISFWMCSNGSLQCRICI

For orientation: IC50 means the concentration at which inhibition is half-maximal. Usually AUC(0-t) stands for the area under the concentration-time curve up to a stated or last time point. Low readings indicate less exposure, high ones more exposure. In general, Kd refers to the concentration at which binding is half-saturated. As to `CC(=O)c1cc(C)c(O)c(Cc2[nH]c3ccccc3c2Cc2c(O)c(C)cc(C(C)=O)c2O)c1O`, the IC50 in the data set with Influenza A virus [1] was 26.4 µM; with Influenza A virus [8] it was under 13 µg/mL; in the data set on Influenza A virus [9] it was under 13 µg/mL; in the data set on Influenza A virus H3N2 it was under 13 µg/mL; with Influenza A virus [18], 6 µg/mL (≈ 12.7 µM). Further, the Survival with Influenza A virus [2] is on record as 100%. Further, in [3], the AUC(0-t) was 269 ng·h/mL. Moreover, the dose excreted at 72 h amounted to 29.1% in data set [4] and 0.006% in [6]. Besides, the remaining at 1 h, 2 µM in data set [5] worked out at 0.8%. Moreover, the Activity entry in the data set with Influenza A virus [7] is “Dose-dependent effect”; in the data set with Influenza A virus [10] it was “Dose-dependent effect”; in [11], “Non-Toxic”; in data set [12], “Non-Toxic”; in data set [13], “Non-Toxic”; in data set [14], “Non-Toxic”. Also, the outcome in the data set with Influenza A virus [15] was Active. Also, in the data set on Influenza A virus [16], the inhibition result is “Active”. Further, the Kd in [17] worked out at 6.3 µM.
